# Screens from PubChem.
# ABCG2 block – inhibitors of human ABCG2 transporter, ABCB1 counter-screen; Q9UNQ0; IgMXP3 cells, JC-1 efflux, flow cytometry; inhibition, % at 6.6 µM; actives 0.1% (n = 190,000);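 active means inhibition above 80%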;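 further: 0% = DMSO and 100% = nicardipine control wells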
# Target sequence (Q9UNQ0 whole entry, looked up): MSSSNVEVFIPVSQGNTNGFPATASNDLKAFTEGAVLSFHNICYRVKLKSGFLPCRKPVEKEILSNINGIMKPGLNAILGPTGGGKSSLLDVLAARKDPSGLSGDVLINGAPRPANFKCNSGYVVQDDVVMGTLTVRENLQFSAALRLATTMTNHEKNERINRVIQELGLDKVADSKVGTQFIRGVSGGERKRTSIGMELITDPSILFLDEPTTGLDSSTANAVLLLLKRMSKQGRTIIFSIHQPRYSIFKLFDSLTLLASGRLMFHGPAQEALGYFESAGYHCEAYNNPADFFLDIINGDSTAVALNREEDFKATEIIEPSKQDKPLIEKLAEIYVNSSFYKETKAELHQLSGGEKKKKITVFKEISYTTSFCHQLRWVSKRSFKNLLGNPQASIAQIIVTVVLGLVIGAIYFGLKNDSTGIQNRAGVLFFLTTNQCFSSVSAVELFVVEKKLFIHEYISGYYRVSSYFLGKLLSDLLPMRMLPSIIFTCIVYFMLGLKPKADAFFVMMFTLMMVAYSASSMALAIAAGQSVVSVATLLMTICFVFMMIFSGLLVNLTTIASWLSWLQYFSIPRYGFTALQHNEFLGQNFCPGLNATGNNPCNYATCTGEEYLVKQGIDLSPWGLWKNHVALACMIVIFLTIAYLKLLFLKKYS
#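 System: two drug-resistant human cell lines, ABCG2 and ABCB1; controls: nicardipine high and DMSO low controls; times: 10 min exposure at 25 °C with rotation, no wash; detection: flow cytometry of retained JC-1 fluorescence; read-out basis: percent efflux inhibition, scaled nicardipine 100% to DMSO 0%; doses: one concentration, 6.6 µM final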
# ABCB1 block – human ABCB1 inhibition, ABCG2 as counter-screen | P08183 | CCRF-Adr cells, JC-1 efflux, flow cytometry | inhibition, % at 6.6 µM | actives 0.067% (n = 190,000) | AID 1326; in the data active means inhibition above about 40%;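 further: 0% = vehicle and 100% = reference inhibitor; higher value means more JC-1 retained so stronger ABCB1 efflux block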
# L major viab – Leishmania major promastigote growth inhibition | AID 1063 | Leishmania major promastigotes, resazurin fluorescence viability | actives 9% (n = 200,000) | inhibition, % at 10 µM;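 further: promastigotes grown with compound for 44 hours at 28 °C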
# Avidin bead fluor – compound fluoresces at 488/530 nm on avidin beads; compound fluorescence 488/530 nm, flow cytometry; active compounds read high; fluorescence (KMESF) at 10 µM; actives 0.38% (n = 220,000); in the data active means fluorescence above about 47
# GSH fluor – compound fluoresces at 488/530 nm on GSH beads; GSH beads flow cytometry, compound fluorescence 488/530 nm; active compounds read high; fluorescence (KMESF) at 10 µM; actives 0.25% (n = 190,000); in the data active means fluorescence above about 89;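 further: glutathione beads carrying GST-tagged Bcl family fusion proteins plus one bare bead set; values are compound well signal with DMSO vehicle wells as background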
# PKD1 kinase inh – inhibitors of human PKD1 kinase; PKD1 kinase fluorescence polarization assay; inhibition, % (no concentration beside the values); actives 0.056% (n = 200,000); AID 797
# The depositor's hits bear a star; / = not tested or not shown. The full list was thinned out, with hits kept by preference. Unless noted, no stated cut-off is given here; in the data, active means inhibition above about 50%; inactive means the rest.
SMILES,ABCG2 block,ABCB1 block,L major viab,Avidin bead fluor,GSH fluor,PKD1 kinase inh
CC1CCCN(Cc2cccc(Oc3ccccc3)c2)C1 (centres undefined),5,2,100*,28,25,1
COC(=O)c1cc(NC2c3ccccc3C(=O)N2c2cccnc2)cc(C(=O)OC)c1 (centres undefined),-2,-2,9,7,20,-7
CC1Oc2ccccc2N(CC(=O)NCC2CCCO2)C1=O (centres undefined),22,1,-4,54*,20,-3
O=C(NCc1ccco1)C(NS(=O)(=O)c1cccc2nsnc12)c1ccccc1 (centres undefined),9,1,-1,52*,21,-12
Cc1cnc([N+](=O)[O-])n1CCOC(=O)NC(=O)c1cccc(F)c1,3,1,-3,4,18,-5
Cn1c(-c2c(N)n(CCc3ccccc3)c3nc4ccccc4nc23)nc2ccccc21,3,1,100*,19,10,2
C=CCc1c(C)nc(-c2ccccc2)nc1N/N=C/c1ccncc1,11,1,68*,9,25,3
Cc1ccccc1-n1nc(C(=O)c2cccs2)cc(-c2nc3ccccc3[nH]2)c1=N,0,0,98*,7,40,1
CCN(CC)S(=O)(=O)c1ccc(Cl)c(C(=O)NCc2ccccc2Cl)c1,0,0,99*,13,25,-8
Cc1c(Cl)cccc1NC(=O)[C@@H](NC(=O)c1ccccc1Cl)C(C)C,5,/,73*,8,10,-6
CCOC(=O)C(C)Oc1cccc2c(=O)n(CC(=O)NCc3ccc(F)cc3)ccc12 (centres undefined),/,/,/,8,/,/
Cc1ccc(NC(=O)CSc2ncn(-c3ccccc3)n2)cc1C,3,0,97*,8,27,-7
COc1ccc(NC(=O)c2cccc(S(=O)(=O)N(C)c3ccccc3)c2)cn1,-1,0,72*,1,5,-1
C/C(=N\NC(=O)C1CC1c1ccccc1)c1cccc([N+](=O)[O-])c1 (centres undefined),5,0,0,16,18,3
CCN1CCN(C(=O)c2sc3ncnc(N4CCc5ccccc5C4)c3c2C)CC1,13,2,-2,25,8,-9
CCOc1ccc(-n2c(-c3ccc(Cl)cc3)c[n+]3c2SCC3)cc1,6,2,100*,11,12,0
S=C(NCCN1CCOCC1)Nc1ccc(Cl)cc1,2,0,2,10,15,0
COc1ccc(NC(=O)C(c2ccccc2)c2ccccc2)cn1,3,1,15,10,14,-4
C#CCOCCOCCOCCNc1nc(N2CCN(C(=O)[C@H](CCCCN)n3cc([C@@H](N)C(C)CC)nn3)CC2)nc(N2CCN(C(=O)[C@H](CCCCN)n3cc([C@@H](N)CC(C)C)nn3)CC2)n1 (some centres undefined),-1,0,-11,5,19,0
CC(C)(C)OC(=O)N1CCC[C@H]1C(=O)N/N=C/c1cccc2nccnc12,/,/,/,7,/,/
COc1cnc(-c2ccccn2)nc1Oc1cccc(Cl)c1,7,1,100*,29,24,-5
N/C(=N\O)c1ccc(Cl)cc1Cl,/,/,/,8,/,/
CCN(CC)c1ccc2c(c1)OC(N)=C(C#N)C2c1cccnc1 (centres undefined),2,1,81*,10,7,0
CC(C)(O)C#Cc1ccc(CN2CCCC(CO)(Cc3cccc(Cl)c3)C2)cc1 (centres undefined),2,1,97*,21,10,-2
Cn1c(NC(=O)c2ccccc2NC(=O)C(C)(C)C)nc2ccccc21,10,2,77*,5,17,-6
SMILES,ABCG2 block,ABCB1 block,L major viab,Avidin bead fluor,GSH fluor,PKD1 kinase inh
Cc1ccc(S(=O)(=O)N2CCCCC2)cc1NC(=O)COC(=O)Cc1cccc(C(F)(F)F)c1,4,0,-1,4,32,-8
CSc1c(CC(=O)Nc2ccc(F)cc2)n(Cc2ccccc2)c2ccccc12,10,1,12,22,16,-3
Cc1ccc(-c2nc(CN(Cc3cnn(C)c3)C(C)C)c(C)o2)o1,2,0,3,2,8,-4
CNCCOc1ccccc1-c1ccccc1,1,0,4,2,32,-7
COc1ccccc1NC(=O)C1=C(C)NC(SCC(=O)Nc2ccc(C(=O)O)cc2)=C(C#N)C1c1cccs1 (centres undefined),/,/,/,9,/,/
Cc1nc2ccccc2c2c1C(=O)N(C(C)C)C2=O,7,1,5,5,33,-4
CC1CN(CCCOc2ccc([N+](=O)[O-])cc2)CC(C)O1 (centres undefined),8,0,91*,11,22,0
Cc1ccc(OCCn2nc3ccccc3n2)c(C)c1,9,0,5,154*,8,-5
O=C(CSc1cccc[n+]1[O-])Nc1c(Br)cc([N+](=O)[O-])cc1Br,0,0,44,10,12,-5
Cc1cccc(OCC(O)Cn2c(=N)n(Cc3ccccc3)c3ccccc32)c1 (centres undefined),/,/,/,6,/,/
CCC(C)(C#CCN1CCCCC1)OCCC#N (centres undefined),0,-1,-6,5,20,-7
CC(C)CCN1CCN(Cc2cccc(C(F)(F)F)c2)CC1CCO (centres undefined),2,0,92*,11,11,-5
COc1cccc(CN(Cc2cccnc2)S(=O)(=O)c2ccc(-n3cnnn3)c(C)c2)c1,1,2,100*,13,18,6
C/C=C(/C)C(=O)O[C@@H]1[C@H](OC(C)=O)c2c(ccc3ccc(=O)oc23)OC1(C)C,10,1,8,10,18,-6
Cc1cc(C(=O)N/N=C/c2sc(N3CCOCC3)nc2-c2ccccc2)c(C)o1,5,-2,52*,8,12,0
O=C(Nc1nccs1)c1cc(-c2ccccc2)nc2ccccc12,28,4,90*,22,6,1
COCCSc1ccccc1C(=O)N1CCCC(C)C1 (centres undefined),3,1,0,9,17,-5
CCOC(=O)c1c(NC(=O)Cn2cnc([N+](=O)[O-])n2)sc2c1CCCC2,25,2,92*,9,11,-11
N#Cc1c2c(c(NCCCN3CCOCC3)n3c1nc1ccccc13)CCC2,5,2,63*,22,21,-4
O=[N+]([O-])c1cccc(/C=N/Nc2nnc(-c3ccccc3)c(-c3ccccc3)n2)c1,-3,-1,-4,7,11,-8
COc1ccc(-n2c(-c3ccc(Br)cc3)nc(=S)c3c2CCCC3)cc1,-14,-1,-4,10,12,-4
CNC(=O)CS(=O)CC(=O)Nc1cc(OCCOC)c(Cl)cc1Cl (centres undefined),0,0,5,3,10,2
CCCCC(=O)NC(c1ccccc1OC)c1ccc2cccnc2c1O (centres undefined),/,/,/,5,/,/
C[C@H](NC(=O)Nc1cccc(Br)c1)C(=O)O,/,/,/,8,/,/
CS(=O)(=O)Nc1cccc(C2=NN(C(=O)c3ccccc3Cl)C(c3ccccc3O)C2)c1 (centres undefined),0,1,-7,5,9,6
Cc1ccc(S(=O)(=O)c2c(N)n(Cc3ccco3)c3nc4ccccc4nc23)cc1,-10,-4,74*,9,11,-16
